Screening results from PubChem BioAssay.
UHRF1 binding – UHRF1 methylated DNA binding inhibitors, primary screen, counter-screen for MBD2 inhibitor project, biochemical, TR-FRET, human UHRF1, single concentration. E3 ubiquitin-protein ligase UHRF1 (Homo sapiens), Q96T88. UHRF1 binding to methylated oligo. inhibition, % at 4.4 µM. actives 0.75% (n = 370,000). AID 687016, 2013; in the data active means inhibition above about 21%;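 further: UHRF1 SRA domain binding a hemimethylated CpG hairpin DNA probe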
LEDGF integ inh – blockers of LEDGF/p75-dependent integrase strand transfer – biochemical, TR-FRET, high throughput, primary screen; TR-FRET IN-LEDGF/p75 DNA integration, Eu/Cy5; inhibition, % at 3.7 µM; actives 0.64% (n = 370,000);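 active means inhibition above the screen-wide mean plus 3 SD, cut at about 13% in these data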;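 further: signal is the Cy5 over europium emission ratio at 671 and 618 nm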
NSD2 inh – NSD2 histone methyltransferase inhibitors, primary screen, biochemical, AlphaScreen, single concentration, set 2. AID 743445, 2014. Histone-lysine N-methyltransferase NSD2 (Homo sapiens), O96028. actives 0.54% (n = 310,000). inhibition, % at 12.5 µM. NSD2 peptide methylation, 120 min; in the data active means inhibition above about 50%
CASP6 VEID inh – human caspase-6 inhibitors, primary screen, biochemical, VEID-R110 fluorescence, single point, set 2; P55212; purified caspase-6, Z-VEID-R110 cleavage fluorescence; inhibition, % at 12.5 µM; actives 0.53% (n = 350,000); AID 686996, 2013;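 active means mean inhibition across replicates at least about 35%, with every replicate also reaching that limit, limit read from the data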
Target sequence (P55212 24-179 limits assumed): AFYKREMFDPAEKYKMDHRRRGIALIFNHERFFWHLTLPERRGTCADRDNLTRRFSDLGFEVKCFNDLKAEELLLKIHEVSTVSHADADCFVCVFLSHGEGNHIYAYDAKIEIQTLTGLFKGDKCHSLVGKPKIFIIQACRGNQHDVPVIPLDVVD
Target sequence (P55212 194-293 limits assumed): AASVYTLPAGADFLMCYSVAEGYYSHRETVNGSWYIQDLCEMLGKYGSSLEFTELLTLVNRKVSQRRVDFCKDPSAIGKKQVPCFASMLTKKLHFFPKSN
MBD2 DNA inh – inhibitors of MBD2 binding to methylated DNA, primary screen, biochemical, TR-FRET, DNA-binding domain, human; inhibition, % at 4.4 µM; actives 0.31% (n = 370,000); AID 686964, 2013; MBD2 binding to methylated oligonucleotide; in the data active means inhibition above about 13%
Target sequence (Q9UBB5 whole entry, looked up, the tested form may be a part): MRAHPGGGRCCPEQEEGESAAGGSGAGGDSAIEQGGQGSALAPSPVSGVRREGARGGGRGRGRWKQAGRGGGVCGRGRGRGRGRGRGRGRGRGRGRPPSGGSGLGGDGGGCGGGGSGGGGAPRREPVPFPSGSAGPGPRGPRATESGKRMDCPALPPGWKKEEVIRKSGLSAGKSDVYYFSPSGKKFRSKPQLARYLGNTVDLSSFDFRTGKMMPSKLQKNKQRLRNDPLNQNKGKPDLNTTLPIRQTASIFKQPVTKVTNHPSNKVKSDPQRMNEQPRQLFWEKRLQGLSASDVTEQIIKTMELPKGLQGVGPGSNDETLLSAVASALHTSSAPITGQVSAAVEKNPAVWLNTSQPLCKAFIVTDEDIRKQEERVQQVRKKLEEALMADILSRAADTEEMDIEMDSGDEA
TDP2 absorb – human TDP2 enzyme inhibitors, primary screen, biochemical, epi absorbance, recombinant enzyme; Tyrosyl-DNA phosphodiesterase 2 (Homo sapiens), O95551; T5PNP hydrolysis, p-nitrophenol absorbance 415 nm; inhibition, % at 12.8 µM; actives 0.34% (n = 370,000);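 active means inhibition above the mean of all tested compounds plus 3 SD, set per campaign, cut at about 25% in these data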
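System: recombinant human TDP2 / Amount: 120 nM TDP2 per well / Also added: 5 mM T5PNP chromogenic substrate / Doses: 12.8 µM single point, 1% DMSO / Incubation: 2 h at 37 °C / Detection: p-Nitrophenol epi absorbance / Evaluation: % inhibition relative to enzyme-containing and enzyme-free wells / Repeats: singlicate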
IN multimer up – HIV-1 IN multimer formation enhancers, counter-screen for LEDGF/p75 integration inhibitor project, biochemical, TR-FRET; shares compounds with LEDGF integ inh; TR-FRET HIV-1 integrase multimerization; activation, % at 7.7 µM; actives 17% (n = 2,000); in the data active means activation above about 8.9%
TRFRET interf – TR-FRET optical interference artefacts, confirmation, artefact control for LEDGF/p75-dependent integration inhibitor project, biochemical, HIV-1 IN multimerization | TR-FRET optical interference counterscreen | inhibition, % at 7.7 µM | 2,000 tested, under 10 active | AID 1053135, 2014 | shares compounds with LEDGF integ inh;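 active means inhibition above the mean over all tested compounds plus 3 SD, which no compound reached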
IN-LEDGF confirm – inhibitors of HIV-1 IN-LEDGF/p75 DNA integration, confirmation, biochemical, TR-FRET. shares compounds with LEDGF integ inh. TR-FRET LEDGF/p75-dependent HIV-1 integration. inhibition, % at 3.7 µM. actives 36% (n = 2,000); in the data active means inhibition above about 14%
AlphaScreen art – AlphaScreen signal interference with preloaded methylated product, dose response, artefact control for NSD2 inhibitor project, biochemical, cherry-picked samples; AID 1053174, 2014; AlphaScreen artifact counterscreen, preloaded methylated H4 peptide; AC35, µM (doses to about 10 µM); shares compounds with NSD2 inh; actives 9.4% (n = 1,500); call rule not given here
Of the large screens only hits and unclear results are named; the others gave an inactive call (follow-up assays come after a bar, where shown). Only some compounds are listed: those with a hit (about 1.8% of all), similar ones and a draw of the others.

CC=Cc1ccc2n(c1=O)C[C@H]1[C@H](CO)[C@@H](C(=O)OC)[C@@H]2N1CC1CC1 (mixture of isomers)	none (no result: UHRF1 binding, LEDGF integ inh, NSD2 inh, MBD2 DNA inh, TDP2 absorb)
CCC(=O)N1[C@@H]2Cn3c(ccc(-c4cccc(F)c4)c3=O)[C@H]1[C@@H](C(=O)OC)[C@@H]2CO	none (no result: UHRF1 binding, LEDGF integ inh, NSD2 inh, MBD2 DNA inh, TDP2 absorb)
CCN1C(=O)C(=C/C=C/c2ccco2)C(=O)N(CC)C1=S	UHRF1 binding 30.4, LEDGF integ inh 38.9, CASP6 VEID inh 57.7 | IN multimer up inactive | TRFRET interf inactive | IN-LEDGF confirm 50.9
CN1CCC(O)(c2ccccc2)C2CCCC21 (stereo not drawn)	LEDGF integ inh 37.1 | IN multimer up inactive | TRFRET interf inactive | IN-LEDGF confirm inactive
O=C(Cc1ccccc1)N1CC2(C1)[C@@H](c1ccccc1)[C@@H](CO)N2Cc1cccc(F)c1	none (no result: UHRF1 binding, LEDGF integ inh, NSD2 inh, MBD2 DNA inh, TDP2 absorb)
COc1ccc(OC(=O)N(C)C[C@H]2OCc3ccccc3-c3c(n(C)c4ccccc34)C(=O)N([C@@H](C)CO)C[C@H]2C)cc1	none (no result: UHRF1 binding, LEDGF integ inh, NSD2 inh, MBD2 DNA inh, TDP2 absorb)
COc1ccc(CN2C(=O)NC(=O)/C(=C\c3ccco3)C2=O)cc1	LEDGF integ inh 13.9, NSD2 inh 50.5, CASP6 VEID inh 82.0 | IN multimer up inactive | TRFRET interf inactive | IN-LEDGF confirm 17.9 | AlphaScreen art inactive
CCOc1cccc(N2C(=O)/C(=C/c3ccco3)C(=O)NC2=S)c1	UHRF1 binding 49.5, LEDGF integ inh 21.5, NSD2 inh 122.8, CASP6 VEID inh 86.5 | IN multimer up 9.8 | TRFRET interf inactive | IN-LEDGF confirm 75.7 | AlphaScreen art 2.62µM
CN(C)[C@@H]1C(=O)C(C(N)=O)=C(O)[C@@]2(O)C(=O)C3=C(O)c4c(O)ccc(Cl)c4[C@@](C)(O)[C@H]3C[C@@H]12	LEDGF integ inh 13.7 (no result: NSD2 inh) | IN multimer up inactive | TRFRET interf inactive | IN-LEDGF confirm inactive
C[C@@H]1CN([C@@H](C)CO)C(=O)CCCn2cc(nn2)CO[C@@H]1CN(C)C(=O)Oc1cccc2ccccc12	none (no result: UHRF1 binding, LEDGF integ inh, NSD2 inh, MBD2 DNA inh, TDP2 absorb)
CCCCNC(=O)c1c(N)n(Cc2ccc3c(c2)OCO3)c2nc3ccccc3nc12	NSD2 inh 68.3 | AlphaScreen art inactive
O=C1NC(=O)N(Cc2ccc(F)cc2)C(=O)/C1=C\c1ccc([N+](=O)[O-])s1	none
COC(=O)[C@@H]1[C@@H](CO)[C@@H]2Cn3c(ccc(C4=CCCCC4)c3=O)[C@H]1N2C(=O)CC1CC1	none (no result: UHRF1 binding, LEDGF integ inh, NSD2 inh, MBD2 DNA inh, TDP2 absorb)
COc1ccc(N2C(=O)NC(=O)/C(=C\c3ccc([N+](=O)[O-])s3)C2=O)cc1	LEDGF integ inh 17.7, NSD2 inh 51.4, CASP6 VEID inh 52.3 | IN multimer up inactive | TRFRET interf inactive | IN-LEDGF confirm 33.1 | AlphaScreen art inactive
CN(C)[C@@H]1C(=O)C(C(N)=O)=C(O)[C@@]2(O)C(=O)C3=C(O)c4c(O)cccc4[C@@](C)(O)C3C[C@@H]12 (stereo partly drawn)	LEDGF integ inh 18.0, CASP6 VEID inh 55.1 (no result: NSD2 inh) | IN multimer up inactive | TRFRET interf inactive | IN-LEDGF confirm inactive
CCCCCn1c(N)c(C(=O)NCCN2CCOCC2)c2nc3ccccc3nc21	none (no result: CASP6 VEID inh)
O=C(Cc1ccccn1)N1CCCCN2[C@H](CO)[C@H](c3ccc(-c4ccccc4F)cc3)[C@@H]2C1	none (no result: UHRF1 binding, LEDGF integ inh, NSD2 inh, MBD2 DNA inh, TDP2 absorb)
COc1ccc(OC(=O)N(C)C[C@H]2OCc3ccccc3-c3c(n(C)c4ccccc34)C(=O)N([C@@H](C)CO)C[C@@H]2C)cc1	none (no result: UHRF1 binding, LEDGF integ inh, NSD2 inh, MBD2 DNA inh, TDP2 absorb)
CCCN1[C@@H]2c3ccc(-c4ccc(OC)cc4)c(=O)n3C[C@H]1[C@H](CO)[C@H]2C(=O)OC	none (no result: UHRF1 binding, LEDGF integ inh, NSD2 inh, MBD2 DNA inh, TDP2 absorb)
CC(C)c1ccc(N2C(=O)NC(=O)/C(=C\C=C\c3ccco3)C2=O)cc1	UHRF1 binding 24.1, LEDGF integ inh 22.6, NSD2 inh 94.2 | IN multimer up inactive | TRFRET interf inactive | IN-LEDGF confirm 31.4 | AlphaScreen art inactive
Cc1cc(/C=C2\C(=O)NC(=O)N(c3cccc(F)c3)C2=O)c(C)n1-c1cc(C(=O)O)cc(C(=O)O)c1	UHRF1 binding 32.7, LEDGF integ inh 39.5, NSD2 inh 81.1 | IN multimer up inactive | TRFRET interf inactive | IN-LEDGF confirm 23.6 | AlphaScreen art inactive
COC(=O)[C@H]1[C@H](CO)[C@H]2Cn3c(cccc3=O)[C@@H]1N2C(=O)C1CCC1	none (no result: UHRF1 binding, LEDGF integ inh, NSD2 inh, MBD2 DNA inh, TDP2 absorb)
O=C(O)C[C@@H]1CC[C@H]2NC[C@@H](O)COC[C@@H]2O1	none (no result: UHRF1 binding, LEDGF integ inh, NSD2 inh, MBD2 DNA inh, TDP2 absorb)
Cc1cc(/C=C2\C(=O)NC(=O)N(c3ccc(Br)cc3)C2=O)c(C)n1-c1cc(C(=O)O)cc(C(=O)O)c1	UHRF1 binding 43.7, LEDGF integ inh 44.0 | IN multimer up inactive | TRFRET interf inactive | IN-LEDGF confirm 30.9
COc1ccc(C#Cc2ccc([C@H]3[C@H]4CN(C(=O)Cc5ccncc5)CCCCN4[C@H]3CO)cc2)cc1	none (no result: UHRF1 binding, LEDGF integ inh, NSD2 inh, MBD2 DNA inh, TDP2 absorb)
O=C1NC(=O)N(Cc2ccccc2)C(=O)/C1=C/C=C/c1ccco1	LEDGF integ inh 28.8, CASP6 VEID inh 38.6 | IN multimer up inactive | TRFRET interf inactive | IN-LEDGF confirm 29.9
COC(=O)[C@@H]1[C@@H](CO)[C@@H]2Cn3c(ccc(C4=CCCCC4)c3=O)[C@H]1N2Cc1ccccc1OC	none (no result: UHRF1 binding, LEDGF integ inh, NSD2 inh, MBD2 DNA inh, TDP2 absorb)
CCN1[C@@H]2c3ccc(-c4cccc(OC)c4)c(=O)n3C[C@H]1[C@H](CO)[C@H]2C(=O)OC	none (no result: UHRF1 binding, LEDGF integ inh, NSD2 inh, MBD2 DNA inh, TDP2 absorb)
